According to ChEMBL document CHEMBL3797186, “Single Residue Substitutions That Confer Voltage-Gated Sodium Ion Channel Subtype Selectivity in the NaV1.7 Inhibitory Peptide GpTx-1” (J Med Chem, 2016):
Positions of bridges follow the written chain, without caps; N, C: chain ends. Residues, ends and D or L forms follow the SMILES beside them.

What follows are compounds tested against Sodium channel protein type 5 subunit alpha (Homo sapiens, UniProt Q14524) (assay: Inhibition of human Nav1.5 expressed in HEK293 cells assessed as inward peak current by ion-works quattro patch clamp electrophysiology method).
Sodium channel protein type 5 subunit alpha, sequence (Q14524 whole entry): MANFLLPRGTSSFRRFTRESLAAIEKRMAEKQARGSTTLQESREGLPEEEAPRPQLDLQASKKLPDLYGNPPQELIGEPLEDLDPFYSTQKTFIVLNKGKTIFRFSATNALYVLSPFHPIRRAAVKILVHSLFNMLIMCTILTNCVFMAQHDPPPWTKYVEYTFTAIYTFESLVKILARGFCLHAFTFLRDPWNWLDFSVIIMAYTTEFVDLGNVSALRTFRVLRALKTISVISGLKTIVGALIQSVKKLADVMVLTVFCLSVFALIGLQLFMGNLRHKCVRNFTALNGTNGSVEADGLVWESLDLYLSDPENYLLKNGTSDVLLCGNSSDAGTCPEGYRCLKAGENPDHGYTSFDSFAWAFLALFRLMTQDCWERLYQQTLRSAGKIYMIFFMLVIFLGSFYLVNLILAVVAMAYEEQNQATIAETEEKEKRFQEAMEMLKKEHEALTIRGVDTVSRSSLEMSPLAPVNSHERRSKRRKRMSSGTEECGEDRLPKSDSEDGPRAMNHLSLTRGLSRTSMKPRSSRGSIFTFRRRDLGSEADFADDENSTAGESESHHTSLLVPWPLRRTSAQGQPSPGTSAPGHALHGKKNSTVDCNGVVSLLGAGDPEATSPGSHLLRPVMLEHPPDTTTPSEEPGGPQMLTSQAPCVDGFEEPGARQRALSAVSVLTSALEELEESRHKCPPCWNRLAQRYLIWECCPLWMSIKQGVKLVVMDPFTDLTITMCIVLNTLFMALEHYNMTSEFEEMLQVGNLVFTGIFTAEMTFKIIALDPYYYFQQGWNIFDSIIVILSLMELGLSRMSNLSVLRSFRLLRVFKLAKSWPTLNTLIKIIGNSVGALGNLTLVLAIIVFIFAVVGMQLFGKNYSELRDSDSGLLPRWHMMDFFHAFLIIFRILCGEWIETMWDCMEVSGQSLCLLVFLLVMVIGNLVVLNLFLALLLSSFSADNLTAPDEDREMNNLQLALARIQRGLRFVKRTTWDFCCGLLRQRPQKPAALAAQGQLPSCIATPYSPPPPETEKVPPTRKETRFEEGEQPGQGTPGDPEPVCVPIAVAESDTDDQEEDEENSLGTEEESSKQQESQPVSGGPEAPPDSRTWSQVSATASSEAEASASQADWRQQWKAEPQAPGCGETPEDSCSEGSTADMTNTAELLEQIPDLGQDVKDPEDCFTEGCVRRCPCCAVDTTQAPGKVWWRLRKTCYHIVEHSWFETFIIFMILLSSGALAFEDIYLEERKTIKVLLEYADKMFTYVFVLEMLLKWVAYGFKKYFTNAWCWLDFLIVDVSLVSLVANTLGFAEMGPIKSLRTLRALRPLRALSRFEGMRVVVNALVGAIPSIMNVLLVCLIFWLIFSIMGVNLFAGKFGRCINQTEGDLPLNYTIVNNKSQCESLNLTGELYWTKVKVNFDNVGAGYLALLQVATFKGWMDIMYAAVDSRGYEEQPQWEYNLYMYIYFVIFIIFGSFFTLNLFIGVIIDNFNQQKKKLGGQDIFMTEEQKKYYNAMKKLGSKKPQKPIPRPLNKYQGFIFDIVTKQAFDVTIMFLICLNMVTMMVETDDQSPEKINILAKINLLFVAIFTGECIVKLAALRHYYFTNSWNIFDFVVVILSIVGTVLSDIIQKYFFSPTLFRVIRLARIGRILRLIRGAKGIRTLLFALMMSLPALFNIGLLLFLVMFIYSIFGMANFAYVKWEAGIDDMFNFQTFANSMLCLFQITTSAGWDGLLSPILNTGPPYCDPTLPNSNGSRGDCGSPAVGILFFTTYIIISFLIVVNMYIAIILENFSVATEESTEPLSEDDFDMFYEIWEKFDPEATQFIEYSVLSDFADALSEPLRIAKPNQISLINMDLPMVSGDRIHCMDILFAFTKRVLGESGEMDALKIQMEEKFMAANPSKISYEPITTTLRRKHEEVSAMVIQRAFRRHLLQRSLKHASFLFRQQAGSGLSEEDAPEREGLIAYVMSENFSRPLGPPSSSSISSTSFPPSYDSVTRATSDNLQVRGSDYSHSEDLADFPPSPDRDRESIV
Assay type: cell-based
In short: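 Stable HEK293 line expressing human NaV1.5, recorded by population patch clamp on the IonWorks Quattro.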
With CSCC[C@@H]1NC(=O)[C@H](Cc2ccccc2)NC(=O)CNC(=O)[C@H](CC(C)C)NC(=O)[C@@H](NC(=O)[C@@H](N)CC(=O)O)CSSC[C@@H]2NC(=O)[C@@H]3CSSC[C@@H](C(=O)N[C@@H](CCCCN)C(=O)N[C@@H](Cc4ccc(O)cc4)C(=O)N[C@H](C(=O)N[C@@H](Cc4ccccc4)C(N)=O)C(C)C)NC(=O)[C@H](Cc4c[nH]c5ccccc45)NC(=O)[C@H](CCCCN)NC(=O)[C@H](Cc4cnc[nH]4)NC(=O)[C@H]([C@@H](C)O)NC(=O)[C@H](CCCNC(=N)N)NC(=O)[C@H](CO)NC(=O)[C@H](CSSC[C@H](NC(=O)[C@H](CCCCN)NC(=O)[C@H](CCCNC(=N)N)NC1=O)C(=O)N[C@@H](C(C)C)C(=O)N1CCC[C@H]1C(=O)N[C@@H](CC(=O)O)C(=O)N[C@@H](CC(N)=O)C(=O)N[C@@H](CC(=O)O)C(=O)N[C@@H](CCCCN)C(=O)N3)NC(=O)[C@H](C(C)C)NC(=O)[C@H](CC(C)C)NC(=O)[C@H](CC(N)=O)NC(=O)[C@@H]1CCCN1C(=O)[C@H](CCCNC(=N)N)NC2=O (H-DCLGFMRKCVPDNDKCCRPNLVCSRTHKWCKYVF-NH2; disulfide 2-17, 9-23, 16-30) the IC50 was > 5 µM. CC[C@H](C)[C@@H]1NC(=O)[C@@H]2CSSC[C@@H]3NC(=O)[C@H](C(C)C)NC(=O)[C@H](CC(C)C)NC(=O)[C@H](CC(N)=O)NC(=O)[C@@H]4CCCN4C(=O)[C@H](CCCNC(=N)N)NC(=O)[C@H](CSSC[C@H](NC(=O)[C@@H](N)CC(=O)O)C(=O)N[C@@H](CC(C)C)C(=O)NCC(=O)N[C@@H](Cc4ccccc4)C(=O)N[C@@H](CCSC)C(=O)N[C@@H](CCCNC(=N)N)C(=O)N[C@@H](CCCCN)C(=O)N2)NC(=O)[C@H](CSSC[C@@H](C(=O)N[C@@H](CCCCN)C(=O)N[C@@H](Cc2ccc(O)cc2)C(=O)N[C@H](C(=O)N[C@@H](Cc2ccccc2)C(N)=O)C(C)C)NC(=O)[C@H](Cc2c[nH]c4ccccc24)NC(=O)[C@H](CCCCN)NC(=O)[C@H](Cc2cnc[nH]2)NC(=O)[C@H]([C@@H](C)O)NC(=O)[C@H](CCCCN)NC(=O)[C@H](CO)NC3=O)NC(=O)[C@H](CCCCN)NC(=O)[C@H](CC(=O)O)NC(=O)[C@H](CC(N)=O)NC(=O)[C@H](CC(=O)O)NC(=O)[C@@H]2CCCN2C1=O (H-DCLGFMRKCIPDNDKCCRPNLVCSKTHKWCKYVF-NH2; disulfide 2-17, 9-23, 16-30) was tested, and the IC50 was > 5 µM. For CSCC[C@@H]1NC(=O)[C@H](Cc2ccccc2)NC(=O)CNC(=O)[C@H](CC(C)C)NC(=O)[C@@H](NC(=O)[C@@H](N)CC(=O)O)CSSC[C@@H]2NC(=O)[C@@H]3CSSC[C@@H](C(=O)N[C@@H](CCCCN)C(=O)N[C@@H](Cc4ccc(O)cc4)C(=O)N[C@H](C(=O)N[C@@H](Cc4ccccc4)C(N)=O)C(C)C)NC(=O)[C@H](Cc4c[nH]c5ccccc45)NC(=O)[C@H](CCCCN)NC(=O)[C@H](Cc4cnc[nH]4)NC(=O)[C@H]([C@@H](C)O)NC(=O)[C@H](CCCNC(=N)N)NC(=O)[C@H](CO)NC(=O)[C@H](CSSC[C@H](NC(=O)[C@H](CCCCN)NC(=O)[C@H](CCCNC(=N)N)NC1=O)C(=O)N[C@@H](Cc1cnc[nH]1)C(=O)N1CCC[C@H]1C(=O)N[C@@H](CC(=O)O)C(=O)N[C@@H](CC(N)=O)C(=O)N[C@@H](CC(=O)O)C(=O)N[C@@H](CCCCN)C(=O)N3)NC(=O)[C@H](C(C)C)NC(=O)[C@H](CC(C)C)NC(=O)[C@H](CC(N)=O)NC(=O)[C@@H]1CCCN1C(=O)[C@H](CCCNC(=N)N)NC2=O (H-DCLGFMRKCHPDNDKCCRPNLVCSRTHKWCKYVF-NH2; disulfide 2-17, 9-23, 16-30), the IC50 was > 5 µM.
